The target of experiment [1] is Mitogen-activated protein kinase 7 (Homo sapiens) (UniProt Q13164). Description: Binding affinity to wild-type human partial length ERK5 (M1 to A409 residues) expressed in Escherichia coli BL21 at 1 uM by Kinomescan method relative to control.
The subject of experiment [2] is Receptor-type tyrosine-protein kinase FLT3 (Homo sapiens), P36888 [D835H]. Description: Binding affinity to human partial length FLT3 D835H mutant (V592 to Y969 residues) expressed in Escherichia coli BL21 at 1 uM by Kinomescan method relative to control.
Experiment [3] has as its target Serine/threonine-protein kinase N1 (Homo sapiens) (UniProt Q16512). Description: Binding affinity to wild-type human partial length PKN1 (E598 to C948 residues) expressed in Escherichia coli BL21 at 1 uM by Kinomescan method relative to control.
The target in experiment [4] is Tyrosine-protein kinase receptor UFO (Homo sapiens) (UniProt P30530). The experiment in a line: Binding affinity to wild-type human partial length AXL (R497 to Y821 residues) expressed in Escherichia coli BL21 at 1 uM by Kinomescan method relative to control.
The target in experiment [5] is Fibroblast growth factor receptor 4 (Homo sapiens) (UniProt P22455). Description: Binding affinity to wild-type human partial length FGFR4 (G402 to E713 residues) expressed in Escherichia coli BL21 at 1 uM by Kinomescan method relative to control.
Experiment [6] concerns the target Calcium/calmodulin-dependent protein kinase kinase 2 (Homo sapiens) (UniProt Q96RR4). Description: Binding affinity to wild-type human partial length CAMKK2 (D65 to V471 residues) expressed in Escherichia coli BL21 at 1 uM by Kinomescan method relative to control.
Experiment [7] has as its target Myosin-IIIa (Homo sapiens) (UniProt Q8NEV4). Description: Binding affinity to wild-type human partial length MYO3A (M1 to K338 residues) expressed in Escherichia coli BL21 at 1 uM by Kinomescan method relative to control.
Experiment [8] has as its target Tyrosine-protein kinase JAK3 (Homo sapiens) (UniProt P52333). Description: Binding affinity to wild-type human partial length JAK3 JH1 catalytic domain (I781 to S1124 residues) expressed in HEK293 cells at 1 uM by Kinomescan method relative to control. Format: cell-based.
Experiment [9] has as its target Serine/threonine-protein kinase TAO3 (Homo sapiens) (UniProt Q9H2K8). Description: Binding affinity to wild-type human partial length TAOK3 (M1 to T316 residues) expressed in HEK293 cells at 1 uM by Kinomescan method relative to control. It counts as cell-based.
For experiment [10], the target named is Cyclin-dependent kinase-like 2 (Homo sapiens) (UniProt Q92772). Description: Binding affinity to wild-type human partial length CDKL2 (M1 to D327 residues) expressed in Escherichia coli BL21 at 1 uM by Kinomescan method relative to control.
Experiment [11] deals with Atypical kinase COQ8A, mitochondrial (Homo sapiens) (UniProt Q8NI60). The experiment in a line: Binding affinity to wild-type human […] ADCK3 (M280 to Q647 residues) expressed in Escherichia coli BL21 at 1 uM by Kinomescan method relative to control.
The target of experiment [12] is 3-phosphoinositide-dependent protein kinase 1 (Homo sapiens) (UniProt O15530). Description: Binding affinity to wild-type human full length PDPK1 (M1 to Q556 residues) expressed in Escherichia coli BL21 at 1 uM by Kinomescan method relative to control. A digest of the protocol:
(§1)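 Kinome-wide competition binding panel run by an outside provider, with each compound tested at a single concentration. Activity is read against the kinase panel.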

Experiment [13] has as its target Homeodomain-interacting protein kinase 4 (Homo sapiens) (UniProt Q8NE63). The experiment in a line: Binding affinity to wild-type human partial length HIPK4 (M1 to V384 residues) expressed in Escherichia coli BL21 at 1 uM by Kinomescan method relative to control.
In experiment [14] the target is Serine/threonine-protein kinase SBK1 (Homo sapiens) (UniProt Q52WX2). Description: Binding affinity to wild-type human partial length SBK1 (P23 to P348 residues) expressed in HEK293 cells at 1 uM by Kinomescan method relative to control. It counts as cell-based.
The test system of experiment [15] is Tyrosine-protein kinase ABL1 (Homo sapiens), P00519 [F317I]. Description: Binding affinity to human non-phosphorylated ABL1 F317I mutant (S229 to K512 residues) expressed in HEK293 cells at 1 uM by Kinomescan method relative to control. Format: cell-based.
The target in experiment [16] is Homeodomain-interacting protein kinase 3 (Homo sapiens) (UniProt Q9H422). Description: Binding affinity to wild-type human partial length HIPK3 (M153 to N562 residues) expressed in HEK293 cells at 1 uM by Kinomescan method relative to control. Format: cell-based.
Experiment [17] has as its target Proto-oncogene tyrosine-protein kinase Src (Homo sapiens) (UniProt P12931). Description: Binding affinity to wild-type human partial length SRC (L240 to L536 residues) expressed in Escherichia coli BL21 at 1 uM by Kinomescan method relative to control.
In experiment [18] the target is Serine/threonine-protein kinase B-raf (Homo sapiens) (UniProt P15056). Description: Binding affinity to wild-type human partial length BRAF (S429 to E741 residues) expressed in HEK293 cells at 1 uM by Kinomescan method relative to control. Format: cell-based.
In experiment [19] the target is Tyrosine-protein kinase JAK1 (Homo sapiens) (UniProt P23458). The experiment in a line: Binding affinity to wild-type human partial length JAK1 JH1 catalytic domain (V856 to K1154 residues) expressed in Escherichia coli BL21 at 1 uM by Kinomescan method relative to control.
In experiment [20] the target is Dual specificity mitogen-activated protein kinase kinase 6 (Homo sapiens) (UniProt P52564). The experiment in a line: Binding affinity to wild-type human partial length MEK6 (K36 to D334 residues) expressed in Escherichia coli BL21 at 1 uM by Kinomescan method relative to control.
Sequence of Dual specificity mitogen-activated protein kinase kinase 6 (Homo sapiens) (P52564 whole entry, the tested form may be a part): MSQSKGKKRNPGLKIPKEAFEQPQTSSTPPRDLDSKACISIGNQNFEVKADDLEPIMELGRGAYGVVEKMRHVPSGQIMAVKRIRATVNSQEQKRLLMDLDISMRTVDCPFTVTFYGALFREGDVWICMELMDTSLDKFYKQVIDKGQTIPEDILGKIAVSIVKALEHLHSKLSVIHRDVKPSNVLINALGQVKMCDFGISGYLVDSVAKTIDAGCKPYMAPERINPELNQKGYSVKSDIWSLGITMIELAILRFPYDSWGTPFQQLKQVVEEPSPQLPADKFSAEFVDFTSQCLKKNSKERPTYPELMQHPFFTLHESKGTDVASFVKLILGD
Experiment [21] has as its target Mitogen-activated protein kinase 14 (Homo sapiens) (UniProt Q16539). The experiment in a line: Binding affinity to wild-type human full length p38-alpha (M1 to S360 residues) expressed in Escherichia coli BL21 at 1 uM by Kinomescan method relative to control. A digest of the protocol:
as §1

Experiment [22] addresses Cyclin-dependent kinase 8 (Homo sapiens) (UniProt P49336). The experiment in a line: Binding affinity to wild-type human partial length CDK8 (M1 to T360 residues) expressed in Escherichia coli BL21 at 1 uM by Kinomescan method relative to control.
Experiment [23] addresses Rhodopsin kinase GRK7 (Homo sapiens) (UniProt Q8WTQ7). Description: Binding affinity to wild-type human full length GRK7 (M1 to L553 residues) expressed in HEK293 cells at 1 uM by Kinomescan method relative to control. It counts as cell-based. The method, boiled down:
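Run as one kinome-wide competition binding panel with each compound at a single fixed concentration. Results were plotted as a kinome-wide selectivity map.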

Sequence of Myosin-IIIa (Homo sapiens) (Q8NEV4 whole entry, the tested form may be a part): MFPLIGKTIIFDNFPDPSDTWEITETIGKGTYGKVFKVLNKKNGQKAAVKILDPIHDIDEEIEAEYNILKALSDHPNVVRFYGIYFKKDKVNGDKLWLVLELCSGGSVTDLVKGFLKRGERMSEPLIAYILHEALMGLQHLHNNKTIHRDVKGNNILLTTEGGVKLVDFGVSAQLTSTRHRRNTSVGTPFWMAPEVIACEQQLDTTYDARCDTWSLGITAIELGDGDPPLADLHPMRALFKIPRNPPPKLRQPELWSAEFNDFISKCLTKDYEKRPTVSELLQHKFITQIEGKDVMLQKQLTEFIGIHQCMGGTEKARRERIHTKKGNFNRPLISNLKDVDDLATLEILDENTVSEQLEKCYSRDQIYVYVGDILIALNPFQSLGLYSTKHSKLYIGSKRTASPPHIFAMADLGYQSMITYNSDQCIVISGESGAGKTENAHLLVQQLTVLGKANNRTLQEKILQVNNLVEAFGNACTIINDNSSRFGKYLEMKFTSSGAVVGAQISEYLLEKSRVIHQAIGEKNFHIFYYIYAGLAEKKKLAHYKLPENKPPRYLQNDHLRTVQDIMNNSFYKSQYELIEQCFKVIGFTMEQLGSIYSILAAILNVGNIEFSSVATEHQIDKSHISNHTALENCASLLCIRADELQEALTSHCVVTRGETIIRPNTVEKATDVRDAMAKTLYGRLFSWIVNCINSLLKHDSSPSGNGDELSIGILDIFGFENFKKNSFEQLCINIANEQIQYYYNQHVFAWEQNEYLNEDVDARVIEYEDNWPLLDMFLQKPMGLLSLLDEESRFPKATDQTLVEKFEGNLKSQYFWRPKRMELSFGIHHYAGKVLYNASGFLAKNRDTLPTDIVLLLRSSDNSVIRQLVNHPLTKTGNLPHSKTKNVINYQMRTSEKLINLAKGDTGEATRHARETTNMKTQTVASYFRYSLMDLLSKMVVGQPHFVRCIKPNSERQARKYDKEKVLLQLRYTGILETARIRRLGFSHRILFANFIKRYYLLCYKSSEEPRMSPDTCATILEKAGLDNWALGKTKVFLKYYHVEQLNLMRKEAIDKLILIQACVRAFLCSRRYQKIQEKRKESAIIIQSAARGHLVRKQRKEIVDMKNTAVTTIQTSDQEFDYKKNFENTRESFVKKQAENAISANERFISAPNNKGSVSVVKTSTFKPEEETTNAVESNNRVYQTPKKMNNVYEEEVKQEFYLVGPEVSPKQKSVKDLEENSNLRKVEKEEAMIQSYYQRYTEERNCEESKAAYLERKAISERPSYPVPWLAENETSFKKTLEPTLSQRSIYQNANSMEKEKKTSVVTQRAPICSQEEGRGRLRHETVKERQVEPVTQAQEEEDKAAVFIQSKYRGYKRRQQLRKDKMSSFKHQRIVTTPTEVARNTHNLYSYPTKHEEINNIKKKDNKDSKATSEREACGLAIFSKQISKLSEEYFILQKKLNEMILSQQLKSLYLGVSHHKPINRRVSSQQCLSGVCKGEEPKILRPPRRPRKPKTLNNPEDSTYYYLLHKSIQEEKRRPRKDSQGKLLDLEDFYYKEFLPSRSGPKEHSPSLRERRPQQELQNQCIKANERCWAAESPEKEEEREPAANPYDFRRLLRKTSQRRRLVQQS
Sequence of Rhodopsin kinase GRK7 (Homo sapiens) (Q8WTQ7 whole entry, the tested form may be a part): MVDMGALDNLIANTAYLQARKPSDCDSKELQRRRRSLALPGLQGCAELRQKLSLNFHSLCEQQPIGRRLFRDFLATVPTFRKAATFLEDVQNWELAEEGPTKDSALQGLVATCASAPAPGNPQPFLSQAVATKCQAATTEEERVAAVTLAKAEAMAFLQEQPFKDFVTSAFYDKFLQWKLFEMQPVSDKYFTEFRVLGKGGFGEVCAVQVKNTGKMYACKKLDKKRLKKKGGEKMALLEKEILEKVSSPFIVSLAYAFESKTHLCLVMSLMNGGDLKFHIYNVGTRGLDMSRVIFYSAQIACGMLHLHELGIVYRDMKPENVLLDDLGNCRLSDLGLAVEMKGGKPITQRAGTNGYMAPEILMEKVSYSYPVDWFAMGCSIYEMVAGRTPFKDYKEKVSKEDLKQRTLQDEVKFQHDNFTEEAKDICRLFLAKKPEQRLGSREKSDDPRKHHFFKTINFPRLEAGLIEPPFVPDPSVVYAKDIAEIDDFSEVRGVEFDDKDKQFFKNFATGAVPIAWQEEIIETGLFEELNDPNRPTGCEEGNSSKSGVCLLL
Sequence of Mitogen-activated protein kinase 14 (Homo sapiens) (Q16539 whole entry, the tested form may be a part): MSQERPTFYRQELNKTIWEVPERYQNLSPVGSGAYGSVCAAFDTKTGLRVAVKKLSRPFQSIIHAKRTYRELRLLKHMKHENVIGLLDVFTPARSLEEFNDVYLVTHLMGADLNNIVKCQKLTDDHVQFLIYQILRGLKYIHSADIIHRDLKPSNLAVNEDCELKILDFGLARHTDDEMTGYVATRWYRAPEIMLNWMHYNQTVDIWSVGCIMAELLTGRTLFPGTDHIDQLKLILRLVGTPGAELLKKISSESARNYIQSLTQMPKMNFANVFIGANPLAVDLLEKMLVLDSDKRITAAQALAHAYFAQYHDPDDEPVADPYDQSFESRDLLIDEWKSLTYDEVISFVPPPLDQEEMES
Sequence of Serine/threonine-protein kinase N1 (Homo sapiens) (Q16512 2-942 limits assumed): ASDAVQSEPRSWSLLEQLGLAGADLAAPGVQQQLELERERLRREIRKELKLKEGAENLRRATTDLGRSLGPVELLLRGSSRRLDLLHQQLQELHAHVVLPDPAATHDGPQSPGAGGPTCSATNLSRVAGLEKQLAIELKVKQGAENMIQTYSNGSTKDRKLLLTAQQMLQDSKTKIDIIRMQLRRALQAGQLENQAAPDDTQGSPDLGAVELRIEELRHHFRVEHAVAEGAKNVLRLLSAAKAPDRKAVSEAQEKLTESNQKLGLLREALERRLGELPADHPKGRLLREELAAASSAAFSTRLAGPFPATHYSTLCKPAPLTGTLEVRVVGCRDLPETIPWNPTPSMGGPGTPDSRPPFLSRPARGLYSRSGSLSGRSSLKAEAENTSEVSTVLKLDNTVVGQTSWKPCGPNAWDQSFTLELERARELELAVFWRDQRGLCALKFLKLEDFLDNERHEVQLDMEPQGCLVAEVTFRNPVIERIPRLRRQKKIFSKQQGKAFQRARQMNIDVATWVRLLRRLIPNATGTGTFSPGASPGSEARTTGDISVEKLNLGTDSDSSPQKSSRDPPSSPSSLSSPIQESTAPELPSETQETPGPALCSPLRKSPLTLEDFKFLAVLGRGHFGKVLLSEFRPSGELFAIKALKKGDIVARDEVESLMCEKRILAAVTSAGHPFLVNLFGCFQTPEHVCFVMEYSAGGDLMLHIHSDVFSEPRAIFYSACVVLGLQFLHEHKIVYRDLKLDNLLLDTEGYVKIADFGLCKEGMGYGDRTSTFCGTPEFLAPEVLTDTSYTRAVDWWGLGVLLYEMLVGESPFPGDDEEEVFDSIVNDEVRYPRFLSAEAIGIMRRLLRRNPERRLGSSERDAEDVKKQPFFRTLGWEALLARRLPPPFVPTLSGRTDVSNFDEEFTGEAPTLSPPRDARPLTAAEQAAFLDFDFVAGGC
Sequence of Serine/threonine-protein kinase TAO3 (Homo sapiens) (Q9H2K8 whole entry, the tested form may be a part): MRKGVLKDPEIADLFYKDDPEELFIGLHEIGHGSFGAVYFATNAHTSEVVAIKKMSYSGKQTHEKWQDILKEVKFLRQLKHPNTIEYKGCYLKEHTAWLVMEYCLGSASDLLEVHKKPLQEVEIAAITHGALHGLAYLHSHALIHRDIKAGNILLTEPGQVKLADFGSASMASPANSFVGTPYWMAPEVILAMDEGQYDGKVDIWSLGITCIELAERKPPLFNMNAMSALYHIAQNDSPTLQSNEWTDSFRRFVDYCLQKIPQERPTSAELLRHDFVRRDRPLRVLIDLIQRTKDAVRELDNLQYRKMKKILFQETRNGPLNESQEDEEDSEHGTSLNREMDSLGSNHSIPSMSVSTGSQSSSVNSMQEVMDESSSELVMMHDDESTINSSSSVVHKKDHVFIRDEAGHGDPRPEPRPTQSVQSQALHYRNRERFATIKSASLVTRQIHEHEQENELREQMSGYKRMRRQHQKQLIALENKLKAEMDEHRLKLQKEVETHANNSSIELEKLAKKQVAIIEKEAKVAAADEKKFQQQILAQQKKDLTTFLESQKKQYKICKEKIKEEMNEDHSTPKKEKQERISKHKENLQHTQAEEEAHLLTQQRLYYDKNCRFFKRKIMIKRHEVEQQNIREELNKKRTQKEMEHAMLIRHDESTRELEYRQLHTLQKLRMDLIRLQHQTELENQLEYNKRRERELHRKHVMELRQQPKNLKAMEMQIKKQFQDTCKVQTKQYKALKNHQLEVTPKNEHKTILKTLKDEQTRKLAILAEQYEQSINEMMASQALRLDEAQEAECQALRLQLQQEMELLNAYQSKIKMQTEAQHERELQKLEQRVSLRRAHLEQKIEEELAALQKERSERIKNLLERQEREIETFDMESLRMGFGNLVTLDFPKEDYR

For `CCC(=O)Nc1ccc(C(=O)Nc2ccc(Nc3ncc4c(n3)N(C)c3ccc(C)cc3C(=O)N4C)cc2)cc1`, the Activity in experiment [1] worked out at 97%; in experiment [2] it was 87%; in experiment [3], 100%; in experiment [4] it was 87%; in experiment [5], 97%; in experiment [6], 89%. The Activity is 96% in [7]; 100% in experiment [8]; 92% in experiment [9]; 100% in [10]; 96% in experiment [11]; 96% in experiment [12]. Besides, the Activity in experiment [13] was found to be 95%; in [14], 93%; in experiment [15], 76%; in experiment [16] it was 67%; in experiment [17], 87%; in experiment [18], 100%. The Activity in [19] is 86%; in [20], 97%; in experiment [21] it was 100%; in experiment [22], 100%; in experiment [23], 87%.

For `C=CC(=O)Nc1ccc(C(=O)Nc2ccc(Nc3ncc4c(n3)N(C)c3ccc(C)cc3C(=O)N4C)cc2)cc1`, the Activity in experiment [1] was found to be 86%; in experiment [2], 92%; in experiment [3], 82%; in experiment [4], 95%; in experiment [5], 74%; in [6], 92%. In addition, the Activity amounted to 94% in [7]; 88% in experiment [8]; 95% in experiment [9]; 86% in experiment [10]; 99% in [11]; 100% in experiment [12]. The Activity in experiment [13] amounted to 95%; in experiment [14], 100%; in [15], 77%; in experiment [16], 95%; in experiment [17], 96%; in experiment [18], 100%. The Activity in experiment [19] worked out at 96%; in [20], 100%; in experiment [21], 100%; in experiment [22], 78%; in experiment [23], 93%.
